Screening results deposited in PubChem BioAssay by several laboratories.
Compounds with a hit are over-represented: about 11% of the library has one in this group of screens.
Diaph act CS – activates diaphorase or chemically reduces, flagging diaphorase assay artifacts; Diaphorase/resazurin coupled assay, resorufin fluorescence, 16 min; stronger effect = higher value; 1 = vehicle wells, 0 = NADH-free wells; activation factor at 20 µM; 190,000 compounds, 0.005% hits;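 active means diaphorase activity raised at least twofold by the compound at 20 µM; inactive means activation factor below 2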
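System – purified diaphorase enzyme from Clostridium kluyveri · Input – enzyme 0.07 U/mL final · Also added – final NADH 0.114 mM, resazurin 0.1 mM · Measured by – fluorescence of resorufin, 544 nm excitation, 590 nm emission · Timing – 16 min enzyme reaction, ambient temperature · Measure – resorufin increase flagging diaphorase activators or reducers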
Diaph inh CS – diaphorase inhibition or chemical oxidation counter-screen; diaphorase resazurin-to-resorufin fluorescence, NADH, 16 min; bacterial (C. kluyveri) enzyme, not human; AID 1217; inhibition, % at 20 µM; 190,000 compounds, 0.69% hits;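 active means primary screen inhibition at 20 µM above a set limit, cut at about 50% in these data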
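Benchmarks: positive control wells lacking NADH, neutral wells with DMSO only. System: bacterial diaphorase enzyme (C. kluyveri). Input: 0.14 U/mL diaphorase, enzyme working solution. Detection: resorufin fluorescence, excitation 544 nm, emission 590 nm. Times: 16-min room-temperature incubation before reading.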
G6PDH CS – inhibits Leuconostoc G6PDH, flagging false hits in G6PDH-based assays; Purified L. mesenteroides G6PDH, diaphorase/resazurin coupled fluorescence, 45 min; inhibition, % at 5 µM; 200,000 compounds, 0.12% hits; AID 1020
WT yeast gro inh – growth inhibition of WT yeast, mitochondrial fusion screen | inhibition, % at 10 µM | mitochondrial fusion phenotypic screen, WT strain | 190,000 compounds, 2.1% hits | AID 1362; in the data active means inhibition above about 58%; tested in S. cerevisiae
L major viab – Leishmania major promastigote growth inhibition; inhibition, % at 10 µM; Leishmania major promastigotes, resazurin fluorescence viability; 200,000 compounds, 9% hits;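 further: promastigotes grown with compound for 44 hours at 28 °C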
Of the large screens only hits and unclear results are named; the others gave an inactive call. Unless noted, no stated cut-off is given here; in the data, active means inhibition above about 50%; inactive means the rest.

COc1ccc(C2c3[nH]c4ccccc4c3CCN2C(=O)c2cn3ccccc3n2)c(F)c1 (stereo not drawn)	L major viab 53
CC(=O)Nc1cccc(-c2csc(Nc3cc(C)ccn3)n2)c1	none
Cc1ccc(NC(=O)COC(=O)Cn2nc(C)c([N+](=O)[O-])c2C)c([N+](=O)[O-])c1	none
O=C(O)CCc1nnc(SCC(=O)Nc2cccc(C(F)(F)F)c2)[nH]c1=O	none
COc1ccc(C(=O)C2CCCN(Cc3ccc4nonc4c3)C2)c(OC)c1 (stereo not drawn)	L major viab 88
COc1ccccc1/C=N/NC(=O)CNC(=O)c1ccc(S(=O)(=O)N2CCCC2)cc1	none
Cc1cccc(NC(=O)c2ccc([N+](=O)[O-])o2)c1C	L major viab 97
CCOC(=O)CC1C(=O)NCCN1C(=S)Nc1ccccc1 (stereo not drawn)	L major viab 57
COc1cccc(-c2csc(N3CCN(C(=S)Nc4ccccc4Cl)CC3)n2)c1	L major viab 100
CC(=O)Nc1ccc2c(c1)C(C)(C)C(C)N2C (stereo not drawn)	L major viab 94
Cc1csc(NC(=O)CS(=O)(=O)Cc2ccccc2)n1	none
CCOc1ccc(-n2c(SCc3ccc([N+](=O)[O-])cc3)nnc2-c2ccc(OC)cc2)cc1	none
O=C(Nc1ccccc1)c1ccc(S(=O)(=O)NCc2ccco2)cc1	none
CCc1c(C(=O)NN2C(=O)C3CCCCC3C2=O)csc1C (stereo not drawn)	none
CCN(CC)CCCOC(=O)C(c1ccccc1)c1ccccc1	L major viab 86
Cc1c(/C=N/NC(=O)CNc2ccccc2)c2ccccn2c1C(=O)c1ccc(Cl)cc1	none
Cc1ccc(NC(=S)NCCCN2CCOCC2)cc1	L major viab 78
c1ccc(-c2nnn(C34CC5CC(CC(C5)C3)C4)n2)cc1	WT yeast gro inh 81
Cc1cc2cc(CN(Cc3ccc4c(c3)OCO4)Cc3nnnn3C3CCCC3)c(=O)[nH]c2cc1C	none
Cc1cc(=O)oc2cc(OCC(=O)Nc3cccc(S(=O)(=O)N(C)C)c3)ccc12	L major viab 60
O=c1[nH]c(N/N=C/c2ccc(O)cc2)nc2ccccc12	none
Cc1ccccc1C1(CCN2CCCCC2)CCOC(C)(C)C1 (stereo not drawn)	none
CCn1nnnc1SCC(=O)NC1CCCC1	none
CCOC(=O)/C=C1\SCC(=O)N1CC(=O)NC(C)c1ccccc1 (stereo not drawn)	none
CC(NC(=O)Nc1ccc([N+](=O)[O-])cc1)C(c1ccccc1)N1CCOCC1 (stereo not drawn)	none
COc1ccc(C(=O)Nc2ccc(NC(=O)c3cccs3)cc2)cc1Cl	none
CN(C)c1cc(N/N=C\c2ccccc2)nc(N(C)C)n1	Diaph inh CS 51.5, G6PDH CS 53.6, WT yeast gro inh 58.7
O=[N+]([O-])c1nn(-c2ccc3c(c2)OCCO3)n(O)c1=Nc1ccc(Cl)cc1	L major viab 77.4
CC(C)SCc1cc(N2CCCC2)nc(-c2ccccc2)n1	WT yeast gro inh 58
O=S(=O)(Nc1ccc(Cc2ccncc2)cc1)c1ccc(Cl)c(Cl)c1	L major viab 74 (no result: WT yeast gro inh)
Cc1ccc(C(c2nnnn2Cc2cccs2)N2CCN(Cc3ccc4c(c3)OCO4)CC2)cc1 (stereo not drawn)	L major viab 78
CCCCCCn1nc(C(=O)Nc2nc3c(s2)CCCC3)c2ccccc2c1=O	L major viab 50.4
C=Cn1cc[n+](CC(=O)C(C)(C)C)c1	none
CC(=O)Nc1nc(C)c(-c2csc(Nc3cccc([N+](=O)[O-])c3)n2)s1	L major viab 97.5
O=c1c2ccccc2c(C=Nc2cccc(S(=O)(=O)NCc3ccco3)c2)c(O)n1-c1ccc(Cl)cn1	L major viab 51.0
Cc1cc(C)cc(Nc2ncc3c(n2)CCCC3=O)c1	none
COc1ccccc1C1CC(c2ccco2)=NN1S(C)(=O)=O (stereo not drawn)	none
COc1ccc(/C=C/C(=O)NC(=S)Nc2ccc(C(=O)O)cc2)cc1	L major viab 69
COCCNc1ccc(N2C(=O)C3CCCCC3C2=O)cc1[N+](=O)[O-] (stereo not drawn)	none
CC1=C(C(=O)Nc2ccccc2C)C(c2cccnc2)n2nc(CCCO)nc2N1 (stereo not drawn)	none
O=C(c1cc(-c2ccccc2)n[nH]1)N1CCc2c([nH]c3ccccc23)C1c1ccccn1 (stereo not drawn)	L major viab 86
COc1ccc(/C=N/Nc2cc(N(C)C)nc(N(C)C)n2)cc1	L major viab 97.9
CCOc1ncccc1C(=O)NCc1ccccc1	L major viab 54
COc1cccc(CC2(CO)CCCN(Cc3ccc(CN4CCCCC4)s3)C2)c1 (stereo not drawn)	L major viab 77
COc1cc(/C=C2/NC(=O)N(CC(=O)Nc3ccc(C)cc3)C2=O)ccc1Oc1ccc([N+](=O)[O-])cn1	none
CCN(CC)CCNCC(O)(c1ccc(Cl)cc1)c1ccc(Cl)cc1	L major viab 72
CNC(=O)c1[nH]cnc1C(=O)Nc1ccccc1C	none
Cc1ccc2nc(C(=O)N3CCc4c([nH]c5ccccc45)C3c3ccccn3)cn2c1 (stereo not drawn)	L major viab 68 (no result: Diaph act CS, Diaph inh CS)
COc1ccc(CNc2ccc(C(=O)O)cc2)cc1	none
COCC(C)NC(=O)/C(=C/c1ccccc1)c1ccccc1 (stereo not drawn)	none
CCc1ccc(OCCOCC(O)CN2CCN(Cc3ccc(Cl)cc3)CC2)cc1 (stereo not drawn)	L major viab 95.9
CCC/C(O)=C1\C(=O)CC(c2ccccc2)CC1=NC(C)C(=O)O (stereo not drawn)	none
COc1ccc(CCN(Cc2nc3ccccc3c(=O)[nH]2)C(=O)c2ccco2)cc1	none
CCCC(C)c1nnc(NC(=O)c2cc(C(=O)OC)cc([N+](=O)[O-])c2)s1 (stereo not drawn)	L major viab 97
COc1ccc(C(=O)On2c(-c3ccc(Br)cc3)nc3ccccc3c2=O)cc1	none
N#CC1=C(N)OC2=C(CC/C2=C\c2ccc(F)cc2)C1c1ccc(F)cc1 (stereo not drawn)	L major viab 100.5
O=C(c1ccco1)N1CCN(CCCCOc2cccc3ccccc23)CC1	L major viab 88
O=C1c2ccccc2C(=O)c2c1cccc2N1CCOCC1	none
O=C(O)c1ccccc1N/C=C\[N+](=O)[O-]	none
COc1cccc(/C=N/Nc2cc(-n3nc(C)cc3-c3ccccc3)ncn2)c1O	L major viab 67
CC(C)C(=O)NC(Nc1cccc2cccnc12)C(Cl)(Cl)Cl (stereo not drawn)	none
CCCOC(=S)Nc1ccccc1	none
CC(C)c1ccc(S(=O)(=O)/N=C2/C=CC(=O)c3ccccc32)cc1	G6PDH CS 55, WT yeast gro inh 68, L major viab 74
Cc1cc(Br)c(OCc2ccc(C(=O)N/N=C3\CC4CC=CC34)cc2)c(Br)c1 (stereo not drawn)	WT yeast gro inh 76
O=C(CN1C(=O)CCC1=O)Nc1cccc2c1C(=O)NC2=O	none
O=C(N/N=C/c1c(-c2ccccc2)[nH]c2ccccc12)c1cccnc1	none
CC(C)c1nnc(NC(=O)Cc2ccccc2[N+](=O)[O-])s1	none
